Measured values from different studies.
Lines come from different studies, so protocols differ. pEC50, pIC50: −log10 of the molar value.
Effect on: cell growth or viability

SMILES | cell line | test | setting | quantity | result
c1ccc(Oc2ccc(Nc3c4c(nc5ccccc35)CCC4)cc2)cc1 | J774.1 | resazurin | 72 h | pIC50 | 4.34
CN1CCN(c2ccc(Nc3c4ccccc4nc4ccccc34)cc2)CC1 | PLC-PRF-5 | imaging | 72 h | pIC50 | 5.49
CCOc1ccc(Nc2c3c(nc4ccccc24)CCC3)cc1 | J774.1 | resazurin | 72 h | pIC50 | 4.48
C[C@H](Nc1ccc2c(c1)OCCn1cc(N3C(=O)OC[C@H]3C(F)F)nc1-2)C(N)=O | NCI-H596 | ATP luminescence | 5 days | pEC50 | 7.08
Cc1cc(C)n(Cn2cnc3ccccc32)n1 | SH-SY5Y | MTT | 24 h | pIC50 | 4.08
Cc1nc(NC(=O)N2CCC[C@H]2C(N)=O)sc1-c1ccnc(C(C)(C)C(F)(F)F)c1 | NCI-H596 | ATP luminescence | 5 days | pEC50 | 6.31
OCn1ccnc1 | SH-SY5Y | MTT | 24 h | pIC50 | 5.16
Cc1cnc(CNC(=O)c2c(=O)c3ccc(N4CCCN(C)CC4)nc3n3c2sc2ccccc23)cn1 | PLC-PRF-5 | imaging | 72 h | pIC50 | 6.48
Cc1nc(Nc2ncc(C(=O)Nc3c(C)cccc3Cl)s2)cc(N2CC[C@H](O)C2)n1 | HuT78 | ATP luminescence | 10 µM, 72 h | inhibition | 7%
CCOC(=O)c1cc(C)n(Cn2cnc3ccccc32)n1 | SH-SY5Y | MTT | 24 h | pIC50 | 3.92
[Cl-].[Li+] | CHO | MTT |  | pIC50 | < 2.00
